A selection: hits, their analogues and other compounds. The true share with any hit is near 2.1%.
FN deposit inh: fibronectin deposition inhibition; 0.086% of 350,000 active; AH1F fibroblasts, Alexa488-fibronectin deposition fluorescence, overnight; inhibition, % at 12.6 µM;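 active = mean inhibition across replicates of 30% or more, regardless of how many single replicates reach that level; inconclusive = mean under 30% yet at least half of replicates reach 30%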;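 note: positive control wells lacked labelled fibronectin entirely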
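Material: AH1F fibroblast monolayer depositing Alexa488-labelled fibronectin into matrix | Input: 10000 AH1F cells/well | Medium: DMEM plus 2% serum, read in PBS | Reagent: Alexa488-fibronectin, 24 nM final in well | Compound dosing: One dose per compound, pinned | Schedule: 1 h adhesion, overnight exposure | Measured by: Fluorescence at 485 nm excitation, 525 nm emission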
EWS-Fli inh: blocks EWS/Fli oncoprotein-driven transcription; 0.67% of 350,000 active; inhibition, % at 12.6 µM; A673 NR0B1-luciferase reporter, viability-normalised;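 active = mean inhibition of at least 50% after viability correction, with every replicate also passing that limit; inconclusive = mean reaches 50% but only one of two replicates passes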;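 note: firefly luciferase signal divided by Alamar Blue viability fluorescence both relative to DMSO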
LMP1 NFkB inh: inhibitors of Epstein-Barr LMP1-induced NF-kappaB reporter | LMP1-induced NF-kappaB luciferase reporter cells, luminescence | inhibition, % at 12.5 µM | 0.69% of 350,000 active | AID 504558; in the data active = inhibition above about 41%; inconclusive = no clear call, values can overlap the other calls;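 note: 0% = neutral control wells and 100% = reference inhibitor control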
Shn3 3UTR inh: reduces Shn3 3'UTR luciferase signal in osteoblasts | Clone20 osteoblast Shn3 3'UTR firefly luciferase, 24 h | inhibition, % at 12.5 µM | 0.52% of 360,000 active | AID 588674;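 active = mean inhibition of at least 75% with every replicate also reaching 75%; inconclusive = mean inhibition at least 75% but some replicate below; inactive = mean inhibition below 75%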;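 note: 0% = median of neutral control wells and 100% = pilot-screen positive control compound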
aSyn UTR inh: 5' untranslated region of α-synuclein, MLPCN primary screen | inhibition, % (tested at 7.5 µM) | alpha-synuclein 5'UTR reporter, inhibitor activity | 0.82% of 300,000 active | AID 1813; in the data active = inhibition above about 60%; inconclusive = no clear call, values can overlap the other calls;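 note: H4 neuroglioblastoma cells stably carrying SNCA 5'UTR luciferase fusion; 0% = DMSO wells and 100% = positive control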
PAX8 inh HTS: lowers PAX8-driven luciferase in RMG-I cells | 1.2% of 360,000 active | RMG-I TPO-luciferase reporter, SteadyGlo, 24 h | inhibition, % at 12.6 µM;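 active = mean replicate inhibition at least 60% with every replicate also reaching 60%; inconclusive = only one of the two criteria is met; inactive = mean below 60% and not all replicates reaching 60%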;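 note: luciferase light reporting Pax8 driven TPO promoter activity; plate controls were median of neutral control wells for no effect and mitoxantrone controls for full effect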
Active calls of the source: *; ? = inconclusive; nt = no result shown; ! = not active in a repeat.

SMILES | FN deposit inh | EWS-Fli inh | LMP1 NFkB inh | Shn3 3UTR inh | aSyn UTR inh | PAX8 inh HTS
Cc1ccc(C#CC[N+]2(CC#Cc3ccc(C)cc3)CCCCC2)cc1 | 0.3 | 32.8 | 14.1 | 76.2 | 19.5 | 68.9*
CCOC(=O)c1cnc(-n2nc(C)cc2C)nc1NNc1ncc(-c2ccccc2)cn1 | nt | nt | nt | nt | 82.5* | nt
O=C(C[C@H]1C[C@@H]2c3cc(NC(=O)Nc4ccccc4F)ccc3O[C@@H]2[C@@H](CO)O1)NCc1ccccn1 | 3.4 | -1.9 | nt | nt | nt | 11.5
C[C@@H]1CN([C@@H](C)CO)C(=O)c2cc(NS(=O)(=O)c3cccs3)ccc2O[C@@H]1CN(C)S(=O)(=O)c1ccc(Cl)cc1 | 3.8 | 3.7 | nt | nt | nt | nt
COc1cccc(NC(=O)N(C)C[C@H]2Oc3cc(C#CC4(O)CCCC4)ccc3S(=O)(=O)N([C@@H](C)CO)C[C@@H]2C)c1 | -11.5 | 3.4 | nt | nt | nt | 2.9
C[C@@H]1CN([C@@H](C)CO)S(=O)(=O)c2ccc(C#Cc3ccc(F)cc3)cc2O[C@H]1CN(C)C(=O)NC1CCCCC1 | 4.1 | -3.6 | nt | nt | nt | 99.0*
CN(Cc1ccc(Cl)c(Cl)c1)C(=O)c1cccc(S(=O)(=O)N2CCN(Cc3ccccc3)CC2)c1 | nt | 11.3 | 6.9 | 86.9* | nt | 34.5
CCOc1cc(/C=C2\COc3ccccc3C2=O)cc(Br)c1OCC(=O)N(C)C | -1.6 | 63.1* | 11.2 | 75.3 | -120.5 | 10.4
C[C@@H]1CCCCO[C@@H](CN(C)C(=O)c2ccncc2)[C@H](C)CN([C@@H](C)CO)C(=O)c2cc(NS(C)(=O)=O)ccc2O1 | nt | -9.7 | nt | nt | nt | nt
O=C(c1cccc(S(=O)(=O)N2CCN(c3ccc(F)cc3)CC2)c1)N1CCCC(C(F)(F)F)C1 (stereo unspecified) | -2.9 | 20.5 | 24.9 | 91.9* | 0.2 | 30.6
CC1CCC2C(=O)N(c3ccc(Cc4ccncc4)cc3)C(=O)C2C1 (stereo unspecified) | -3.0 | 12.3 | 13.8 | 86.7* | -29.7 | 16.9
O=C(/C=C/c1cccs1)N1CCC2(CC1)Oc1ccc(Cl)cc1C(=O)C21CC(c2cccnc2)=NO1 (stereo unspecified) | 31.4* | 9.7 | -3.5 | 1.7 | 3.5 | 34.2
COc1ccc(-c2cc(CCCC(=O)NCCc3cc(OC)ccc3OC)no2)cc1 | nt | nt | 8.9 | 18.9 | 7.1 | nt
O=c1cnc2ccccc2n1Cc1ccc(Br)cc1 | 0.8 | -89.3 | -5.9 | -26.2 | -65.0 | -61.9
O=C(O)c1ccc(N/N=C/c2ccncc2)cc1 | 1.0 | -32.4 | 2.8 | -3.9 | -60.9 | -32.9
O=C(Nc1ccc(Cl)cc1)N1C[C@H]2[C@@H](c3ccccc31)[C@@H](CO)N2C(=O)c1ccccn1 | nt | -14.6 | nt | nt | nt | 2.4
CC1Cc2cc(S(=O)(=O)N3CCC(C(=O)N(C)Cc4ccco4)CC3)ccc2N1C(=O)C1CCC1 (stereo unspecified) | 4.4 | nt | -1.2 | 27.2 | 26.1 | 61.0*
C[C@@H]1CN([C@H](C)CO)C(=O)c2cc(N(C)C)ccc2O[C@@H](C)CCCCO[C@H]1CN(C)C(=O)Nc1cccc2ccccc12 | nt | 18.6 | nt | nt | nt | 52.3
CO[C@@H]1CN(C)C(=O)c2cc(NC(=O)c3cnccn3)ccc2OC[C@@H](C)N(CCC(F)(F)F)C[C@H]1C | -3.4 | 0.6 | nt | nt | nt | nt
COC(=O)Nc1nc2ccc(C(=O)c3cccs3)cc2[nH]1 | -12.7 | 64.4* | 5.4 | -30.6 | 53.5 | 64.1*
C[C@H]1CN([C@@H](C)CO)C(=O)c2cccc(NC(=O)C3CCCCC3)c2O[C@@H]1CN(C)S(C)(=O)=O | -9.2 | -2.7 | nt | nt | nt | -7.3
C[C@@H]1CN([C@H](C)CO)C(=O)c2cc(NS(C)(=O)=O)ccc2O[C@@H](C)CCCCO[C@H]1CN(C)S(=O)(=O)c1ccc(F)cc1 | nt | -6.2 | nt | nt | nt | -10.9
Cc1cc2cc(CN(Cc3ccco3)S(=O)(=O)c3c(C)ccc4nsnc34)c(=O)[nH]c2cc1C | nt | nt | 43.8* | 11.2 | 88.9* | nt
COc1ccc(CN(CCN(C)C)c2ccccn2)cc1 | -8.7 | 1.1 | 7.4 | 1.3 | -20.0 | 82.8*!
COC(=O)c1ccc(-c2nc(-c3cccs3)no2)cc1 | -2.1 | 58.2* | 23.6 | 49.8 | nt | -55.8
SMILES | FN deposit inh | EWS-Fli inh | LMP1 NFkB inh | Shn3 3UTR inh | aSyn UTR inh | PAX8 inh HTS
CC(C)NC(=S)N/N=C/c1ccc2c(c1)OCCO2 | nt | 82.6* | -1.5 | -88.3 | -51.7 | -4.2
COc1ccccc1NC(=O)N1[C@@H]2CNC[C@H]1C2c1ccc(-c2cccc(C#N)c2)cc1 (stereo partly specified) | -1.7 | nt | nt | nt | nt | nt
COc1cccc(NC(=O)N(C)C[C@H]2Oc3ncc(/C=C/c4ccccc4)cc3C(=O)N([C@H](C)CO)C[C@@H]2C)c1 | nt | -6.3 | nt | nt | nt | 13.7
CS(=O)(=O)c1ccc(S(=O)CC(=O)OCc2ccccc2)c([N+](=O)[O-])c1 (stereo unspecified) | -0.1 | 64.4* | 49.0* | 97.0* | -44.8 | 107.1*
C[C@H]1CN([C@@H](C)CO)S(=O)(=O)c2ccc(-c3ccccc3)cc2O[C@H]1CN(C)Cc1ccccn1 | -15.3 | 2.1 | nt | nt | nt | nt
COC(=O)C1=C(C)N(Cc2ccccc2)C(=NCCc2c[nH]c3ccccc23)N[C@H]1c1cccc(F)c1 | 3.1 | ? | -0.9 | 97.5* | nt | 20.8
Cc1ccc(/C=C2\SC(=S)N(CCCC(=O)Nc3ccccn3)C2=O)cc1 | nt | nt | 55.7* | 72.4 | 106.8* | nt
C[C@@H]1CN([C@H](C)CO)C(=O)c2cc(NS(=O)(=O)c3cccs3)ccc2O[C@@H](C)CCCCO[C@@H]1CN(C)Cc1ccc(C(F)(F)F)cc1 | nt | -0.6 | nt | nt | nt | 93.7*
CC(/C=C1\SC(=O)N(CC(=O)Nc2ccc(O)cc2)C1=O)=C\c1ccccc1 | -11.4 | 12.3 | -4.5 | -5.5 | -15.5 | 87.1*
Clc1ccc(C2=Nn3c(nnc3-c3n[nH]c4c3CCC4)SC2)cc1 | nt | nt | 13.5 | 7.4 | 58.3 | nt
COCC(=O)Nc1ccc2c(c1)OC[C@H](C)N(CC1CCCCC1)C[C@@H](C)[C@@H](OC)CN(C)C2=O | 2.3 | 0.5 | nt | nt | nt | -15.3
Cc1ccc(NC(=O)c2cccs2)cc1S(=O)(=O)Nc1cccc(Cl)c1 | 3.9 | 8.9 | -7.9 | 31.6 | -10.5 | -0.1
CC(C)(S)[C@@H](N)C(=O)O | nt | -4.9 | 55.0* | 74.3 | nt | -8.3
O=C(Nc1ccc2c(c1)OCCO2)NC1(C(F)(F)F)Oc2ccccc2O1 | 12.6 | 41.5 | 5.3 | 61.6 | 62.5* | -77.5
Nc1ccc(-c2nc3ccc(C(=O)O)cc3s2)cc1 | -5.6 | 84.5* | 78.1* | 68.8 | 95.4* | 102.6*
COc1ccc(COc2cc(-c3cccc(OC)c3)nc3ccc(NC(=O)C(C)C)cc23)cc1 | 4.3 | 55.0* | 9.8 | -21.4 | -134.5 | -65.8
O=C(O)c1cccc(NC(=O)c2ccccc2)c1 | 4.0 | 3.0 | 7.4 | -9.1 | nt | -9.9
O=C(C[C@@H]1C[C@H]2c3cc(NS(=O)(=O)c4ccc(F)cc4)ccc3O[C@H]2[C@H](CO)O1)NCc1ccc(Oc2ccccc2)cc1 | nt | 58.7* | nt | nt | nt | 100.5*
Cn1cc(/C=N/n2cnc3scc(-c4ccc(Cl)cc4)c3c2=O)c2ccccc21 | 11.9 | nt | 12.3 | 26.1 | 87.0* | 64.8*

Bioassay records: PubChem BioAssay, Broad Institute
